One block for each compound: values may come before it.
Key:
[1] = Oral bioavailability in dog at 10 mg/kg, po; type: ADME, organism-based, Canis lupus familiaris; settings: in vivo
How it was run: (§1)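 Fasted animals received a single oral dose of 10 mg/kg unless another dose was specified. Half-life was taken from the po profile.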

Rattus norvegicus [2] = assay: Plasma concentration in Sprague-Dawley rat electrical current-induced arterial thrombosis model at 1 mg/kg, iv administered 5 mins before electrical stimulation for 20 mins; type: ADME, organism-based; set-up: dose 1 mg/kg, route intravenous; settings: in vivo
How it was run: (§2)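 Anesthetized rats with a carotid Doppler flow probe received 10% solutol vehicle or compound (0.03–1.0 mg/kg) by slow left jugular infusion over 20 min at 0.05 mL/min. Electrical stimulation of the carotid began 5 min into the infusion and lasted 5 min. Occlusion was followed for 30 min; plasma drug levels were related to aPTT.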

in vitro [3] = settings: human, Caco-2
[4] = Cmax in rat at 10 mg/kg, po; type: ADME, organism-based; set-up: dose 10 mg/kg, route oral; settings: in vivo
How it was run: (§3)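 Fasted rats or dogs received a single oral dose of 10 mg/kg. Plasma drug levels gave Cmax and oral half-life.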

[5] = Oral bioavailability in rat at 10 mg/kg; type: ADME, organism-based; settings: in vivo; how it was run: as §1
Rattus norvegicus [6] = assay: Plasma concentration in Sprague-Dawley rat electrical current-induced arterial thrombosis model at 0.3 mg/kg, iv administered 5 mins before electrical stimulation for 20 mins; type: ADME, organism-based; set-up: dose 0.3 mg/kg, route intravenous; settings: in vivo; how it was run: as §2
in vitro [7] = settings: human, Caco-2; remark: listed apart in the source
[8] = Plasma concentration in mongrel dog arterio-venous shunt model of thrombosis at 3 mg/kg, po after 1 hr; type: ADME, organism-based, Canis lupus familiaris; set-up: dose 3 mg/kg, route oral
How it was run: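 Adult mongrel dogs of either sex (13.2–14.5 kg) were dosed orally at 3 mg/kg. After a 1 h observation period they were anesthetized with pentobarbital (35 mg/kg iv). Plasma taken at the 1 h time point was assayed for drug concentration and aPTT.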

[9] = Cmax in dog at 10 mg/kg, po; type: ADME, organism-based, Canis lupus familiaris; set-up: dose 10 mg/kg, route oral; settings: in vivo; how it was run: as §3
[10] = Plasma concentration in Sprague-Dawley rat deep vein thrombosis model at 0.1 mg/kg, iv administered for 45 mins measured after 30 mins post dose; type: ADME, organism-based; set-up: dose 0.1 mg/kg, route intravenous
How it was run: (§4)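 Rats received vehicle (solutol 10% and D5W) or compound by jugular vein infusion over 45 min at 0.04 mL/min, to total cumulative doses of 0.1, 0.3 or 1.0 mg/kg. Thrombus formation in the vena cava began at 30 min of infusion. Blood was drawn from a carotid catheter at the end of the experiment for coagulation times and plasma drug concentration.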

[11] = Cmax in rat at 30 mg/kg, po; type: ADME, organism-based; set-up: dose 30 mg/kg, route oral; settings: in vivo
How it was run: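 Rats were fasted and given a single oral dose of 30 mg/kg. Cmax was taken from plasma drug concentrations.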

[12] = Plasma concentration in Sprague-Dawley rat deep vein thrombosis model at 30 mg/kg, po measured after 70 mins post; type: ADME, organism-based; set-up: dose 30 mg/kg, route oral
How it was run: (§5)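 For oral dosing, compound at 10, 30 or 50 mg/kg was solubilized in 0.5% methocel (5 mL/kg) and given by oral dosing tube. Rats were anesthetized 45 min after dosing, followed by the venous thrombus procedure. Blood was sampled at study termination for plasma drug concentration and coagulation times.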

[13] = Plasma concentration in Sprague-Dawley rat deep vein thrombosis model at 0.3 mg/kg, iv administered for 45 mins measured after 30 mins post dose; type: ADME, organism-based; set-up: dose 0.3 mg/kg, route intravenous; how it was run: as §4
[14] = Plasma concentration in Sprague-Dawley rat deep vein thrombosis model at 50 mg/kg, po measured after 70 mins post; type: ADME, organism-based; set-up: dose 50 mg/kg, route oral; how it was run: as §5
[15] = Apparent volume of distribution with respect to bioavailability in healthy human at 100 to 500 […]; type: ADME, organism-based; settings: in vivo, in the assay text read “100 to 500 mg” for “100 to 500 mg/kg”, read-out: Vc/F
How it was run: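 Double-blind, placebo-controlled single oral solution doses (4–500 mg) in healthy fasted (≥10 h) males: six drug and two placebo subjects per cohort, given with 200 mL water. Venous blood was taken predose and at 0.5–48 h for plasma levels. aPTT was recorded in seconds and as a ratio to individual −1 h baseline.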

[16] = Plasma concentration in Sprague-Dawley rat deep vein thrombosis model at 1 mg/kg, iv administered for 45 mins measured after 30 mins post dose; type: ADME, organism-based; set-up: dose 1 mg/kg, route intravenous; how it was run: as §4
[17] = Plasma concentration in Sprague-Dawley rat deep vein thrombosis model at 10 mg/kg, po measured after 70 mins post; type: ADME, organism-based; set-up: dose 10 mg/kg, route oral; how it was run: as §5
[18] = Tmax in healthy human at 4 to 500 mg po; settings: in vivo

SMILES: N#Cc1cnc(NCC(F)(F)c2ccccc2)c(=O)n1CC(=O)NCCON=C(N)N
bioavailability [1]: 57%
concentration (Rattus norvegicus [2]): 380 nM
Papp A→B (in vitro [3]): 0.5 ×10⁻⁶ cm/s
Cmax [4]: 200 nM
bioavailability [5]: 11%
concentration (Rattus norvegicus [6]): 85 nM
Papp B→A (in vitro [7]): 2.26 ×10⁻⁶ cm/s
concentration at 1 h [8]: 480 nM
Cmax [9]: 3300 nM

SMILES: N=C(N)NOCCNC(=O)Cn1c(Cl)cnc(NCC(F)(F)c2ccccc2)c1=O
bioavailability [1]: 60%
Papp A→B (in vitro [3]): 0.5 ×10⁻⁶ cm/s
Cmax [4]: 200 nM
bioavailability [5]: 9%
Papp B→A (in vitro [7]): 3.04 ×10⁻⁶ cm/s
Cmax [9]: 1600 nM

SMILES: Cc1ccc(CCNc2ncc(C)n(CC(=O)N(C)CCON=C(N)N)c2=O)cc1
Papp A→B (in vitro [3]): 0.27 ×10⁻⁶ cm/s
Papp B→A (in vitro [7]): 0.6 ×10⁻⁶ cm/s

SMILES: Cc1cnc(NCC(F)(F)c2ccccc2)c(=O)n1CC(=O)NCCONC(=N)N
concentration at 0.5 h [10]: 310 nM
Cmax [11]: 3300 nM
bioavailability [1]: 103%
concentration (Rattus norvegicus [2]): 310 nM
Papp A→B (in vitro [3]): 1.37 ×10⁻⁶ cm/s
concentration at 70 min [12]: 760 nM
bioavailability [5]: 23%
concentration (Rattus norvegicus [6]): 120 nM
concentration at 0.5 h [13]: 540 nM
Papp B→A (in vitro [7]): 6.45 ×10⁻⁶ cm/s
concentration at 70 min [14]: 730 nM
Vd/F [15]: 530 L
concentration at 1 h [8]: 870 nM
concentration at 0.5 h [16]: 800 nM
concentration at 70 min [17]: 100 nM
Tmax [18]: 1.25 h
Cmax [9]: 5700 nM

SMILES: Cc1cnc(NCCc2ccc(F)cc2)c(=O)n1CC(=O)NCCONC(=N)N
Papp A→B (in vitro [3]): 0.55 ×10⁻⁶ cm/s
Papp B→A (in vitro [7]): 1.48 ×10⁻⁶ cm/s

SMILES: Cc1cnc(NCCc2ccc3c(c2)CCC3)c(=O)n1CC(=O)NCCONC(=N)N
Papp A→B (in vitro [3]): 0.67 ×10⁻⁶ cm/s
Papp B→A (in vitro [7]): 4.29 ×10⁻⁶ cm/s

SMILES: Cc1cnc(NCCc2ccc(F)cc2F)c(=O)n1CC(=O)NCCONC(=N)N
Papp A→B (in vitro [3]): 0.5 ×10⁻⁶ cm/s
Papp B→A (in vitro [7]): 1.91 ×10⁻⁶ cm/s

More lines, now with the values ahead:

Papp A→B (in vitro [3]): 0.29 ×10⁻⁶ cm/s
Papp B→A (in vitro [7]): 10.3 ×10⁻⁶ cm/s
SMILES: CCc1ccc(CCNc2ncc(C)n(CC(=O)NCCONC(=N)N)c2=O)cc1

Papp A→B (in vitro [3]): 0.92 ×10⁻⁶ cm/s
Papp B→A (in vitro [7]): 1.84 ×10⁻⁶ cm/s
SMILES: Cc1cnc(NCCc2ccc(F)c(F)c2)c(=O)n1CC(=O)NCCONC(=N)N

Papp A→B (in vitro [3]): 0.32 ×10⁻⁶ cm/s
Papp B→A (in vitro [7]): 11.8 ×10⁻⁶ cm/s
SMILES: Cc1cnc(NCCc2cccc3ccccc23)c(=O)n1CC(=O)NCCON=C(N)N

Papp A→B (in vitro [3]): 0.14 ×10⁻⁶ cm/s
Papp B→A (in vitro [7]): 13 ×10⁻⁶ cm/s
SMILES: Cc1cnc(NCC(c2ccccc2)c2ccccc2)c(=O)n1CC(=O)NCCONC(=N)N
